Test results taken from ChEMBL document CHEMBL5038571, “Design and Synthesis of EZH2-Based PROTACs to Degrade the PRC2 Complex for Targeting the Noncatalytic Activity of EZH2” (J Med Chem, 2021).
pIC50: −log10 of the molar value. Calls of active or inactive are those of the source. No cut-off for these calls is given here.

Experiments:
[1] = molecular target: T1, Protein cereblon/Histone-lysine N-methyltransferase EZH2 (Homo sapiens) (UniProt Q15910+Q96SW2); assay: PROTAC activity at CRBN E3 ligase/EZH2 in PRC2 complex in human WSUDLCL2 cells assessed as downregulation of RbAp48 expression at 1 uM pretreated with EPZ6438 for 4 hrs followed by compound addition and measured after 48 hrs by Western blot analysis; assay type: cell-based
T1 sequence (Q15910 whole entry, looked up): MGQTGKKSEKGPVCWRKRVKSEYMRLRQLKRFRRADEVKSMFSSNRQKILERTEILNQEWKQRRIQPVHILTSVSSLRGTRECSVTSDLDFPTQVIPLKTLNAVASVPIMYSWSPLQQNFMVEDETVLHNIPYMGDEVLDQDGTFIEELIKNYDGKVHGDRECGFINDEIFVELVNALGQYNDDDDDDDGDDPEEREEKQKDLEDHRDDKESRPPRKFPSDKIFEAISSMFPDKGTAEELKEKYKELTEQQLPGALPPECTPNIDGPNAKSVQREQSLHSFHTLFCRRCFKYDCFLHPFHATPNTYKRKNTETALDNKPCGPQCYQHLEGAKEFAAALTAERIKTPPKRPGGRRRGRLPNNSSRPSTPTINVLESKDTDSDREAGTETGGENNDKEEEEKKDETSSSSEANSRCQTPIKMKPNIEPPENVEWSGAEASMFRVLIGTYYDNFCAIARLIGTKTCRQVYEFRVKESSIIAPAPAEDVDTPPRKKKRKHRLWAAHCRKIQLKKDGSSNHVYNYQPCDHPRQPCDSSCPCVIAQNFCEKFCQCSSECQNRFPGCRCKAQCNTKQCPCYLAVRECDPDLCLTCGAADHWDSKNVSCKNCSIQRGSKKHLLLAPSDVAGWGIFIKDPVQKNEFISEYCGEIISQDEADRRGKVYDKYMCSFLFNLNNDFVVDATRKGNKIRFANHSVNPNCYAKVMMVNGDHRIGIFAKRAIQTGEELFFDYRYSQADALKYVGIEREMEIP
T1 sequence (Q96SW2 whole entry, looked up): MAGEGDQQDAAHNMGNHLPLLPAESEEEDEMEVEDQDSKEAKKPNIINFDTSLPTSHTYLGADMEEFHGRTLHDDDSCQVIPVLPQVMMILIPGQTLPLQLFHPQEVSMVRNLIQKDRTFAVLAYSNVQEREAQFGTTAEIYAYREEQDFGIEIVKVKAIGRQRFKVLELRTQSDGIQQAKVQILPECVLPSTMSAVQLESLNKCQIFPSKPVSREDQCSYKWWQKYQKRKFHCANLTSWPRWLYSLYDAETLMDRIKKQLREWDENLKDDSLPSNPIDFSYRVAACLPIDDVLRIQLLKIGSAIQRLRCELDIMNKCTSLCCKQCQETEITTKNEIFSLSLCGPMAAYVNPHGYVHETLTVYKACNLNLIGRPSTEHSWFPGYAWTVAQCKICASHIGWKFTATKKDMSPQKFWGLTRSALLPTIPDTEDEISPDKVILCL
In short: (§1)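 WSU-DLCL-2 cells pretreated 4 h with the named inhibitor, then compound added and incubated a further 48 h. EZH2, SUZ12, EED and RbAp48 measured by western blot (nitrocellulose transfer, skim-milk block, primary antibody overnight at 4 °C, chemiluminescent detection).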

[2] = test system: NCI-H1299; assay: Downregulation of CENPK mRNA expression in human NCI-H1299 cells at 10 uM incubated for 48 hrs by qRT-PCR analysis; assay type: functional, cell-based
In short: (§2)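 Cells treated 48 h. Total RNA extracted with Trizol, reverse-transcribed, and SYBR RT-qPCR run: 95 °C 30 s, then 40 cycles of 95 °C 6 s and 60 °C 20 s. mRNA normalized to the DMSO-treated group. Mean SD of three independent experiments, t-test versus DMSO.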

[3] = molecular target: Polycomb protein EED (Homo sapiens) (UniProt O75530); assay: Binding affinity to EED in human WSUDLCL2 cells assessed as thermal stability by measuring shift in temperature at 60 uM pretreated with proteasome inhibitor MG132 for 1 hr followed by compound addition incubated for 2 hrs by cellular thermal shift based Western blot analysis; assay type: cell-based
Polycomb protein EED (Homo sapiens), sequence (O75530 2-441 limits assumed): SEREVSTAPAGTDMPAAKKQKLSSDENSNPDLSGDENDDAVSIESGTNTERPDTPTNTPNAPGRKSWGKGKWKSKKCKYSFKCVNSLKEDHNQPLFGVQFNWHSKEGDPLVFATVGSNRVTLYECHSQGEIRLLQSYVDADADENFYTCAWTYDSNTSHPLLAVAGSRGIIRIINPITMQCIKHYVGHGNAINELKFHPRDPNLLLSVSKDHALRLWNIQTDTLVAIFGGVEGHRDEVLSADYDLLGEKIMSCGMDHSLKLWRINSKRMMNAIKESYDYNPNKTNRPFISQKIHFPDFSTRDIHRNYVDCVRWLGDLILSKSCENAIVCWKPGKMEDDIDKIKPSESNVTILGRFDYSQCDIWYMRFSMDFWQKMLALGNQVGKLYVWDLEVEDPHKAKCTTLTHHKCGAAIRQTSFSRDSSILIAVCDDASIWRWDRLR
In short: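 Cellular thermal shift: cells suspended at 1.5 × 10⁶/mL and pretreated with MG-132 (5 μM, 1 h), then given 60 μM compound for 2 h with a DMSO control. Cells were lysed in RIPA with cocktail for 1 h. Supernatant aliquots were heated 6 min at 45, 48, 51, 54, 57 and 60 °C and centrifuged 15 min. Soluble protein was immunoblotted; bands quantified by densitometry; three independent experiments.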

[4] = molecular target: T1, Protein cereblon/Histone-lysine N-methyltransferase EZH2 (Homo sapiens); assay: PROTAC activity at CRBN E3 ligase/EZH2 in PRC2 complex in human WSUDLCL2 cells assessed as induction of SUZ12 degradation incubated for 48 hrs by Western blot analysis; assay type: cell-based; details: dose 1-10 µM
In short: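 WSU-DLCL-2 cells treated 48 h (1 μM for the single-concentration screen), lysed; SDS-PAGE, nitrocellulose transfer, 5% milk block, primary antibody 4 °C overnight, chemiluminescence. Bands quantified by densitometry, normalized to GAPDH, expressed relative to DMSO-treated cells; mean ± SD of three independent experiments, t-test.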

[5] = molecular target: T1, Protein cereblon/Histone-lysine N-methyltransferase EZH2 (Homo sapiens); assay: PROTAC activity at CRBN E3 ligase/EZH2 in PRC2 complex in human WSUDLCL2 cells assessed as induction of RbAp48 degradation incubated for 48 hrs by Western blot analysis; assay type: cell-based; details: dose 1-10 µM
[6] = molecular target: T1, Protein cereblon/Histone-lysine N-methyltransferase EZH2 (Homo sapiens); assay: PROTAC activity at CRBN E3 ligase/EZH2 in PRC2 complex in human WSUDLCL2 cells assessed as induction of SUZ12 degradation at 10 uM incubated for 48 hrs by Western blot analysis; assay type: cell-based
[7] = molecular target: T1, Protein cereblon/Histone-lysine N-methyltransferase EZH2 (Homo sapiens); assay: PROTAC activity at CRBN E3 ligase/EZH2 in PRC2 complex in human WSUDLCL2 cells assessed as induction of EED degradation by measuring reduction in EED protein level at 1 uM measured after 48 to 72 hrs by Western blot analysis; assay type: cell-based; details: time 48-72 hrs
[8] = test system: WSUDLCL2; assay: Inhibition of PRC2 in human WSUDLCL2 cells assessed as suppression H3K27 trimethylation incubated for 48 hrs by Western blot analysis; assay type: cell-based
In short: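 Lysates run on SDS-PAGE and transferred to nitrocellulose. Membranes blocked with 5% skim milk for 2 h, primary antibody applied overnight at 4 °C, then secondary antibody and chemiluminescent detection of histone H3 methylation marks.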

[9] = molecular target: T1, Protein cereblon/Histone-lysine N-methyltransferase EZH2 (Homo sapiens); assay: PROTAC activity at CRBN E3 ligase/EZH2 in PRC2 complex in human LNCaP cells assessed as induction of SUZ12 degradation by measuring reduction in SUZ12 protein level at 1 uM incubated for 48 hrs by Western blot analysis; assay type: cell-based
In short: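 Cells cultured in DMEM or RPMI 1640 with 10% FBS and 1% penicillin-streptomycin, 37 °C, 5% CO2; exposed to 1 μM compound for 48 h. Lysates run on SDS-PAGE and transferred to nitrocellulose. Blocked 2 h in 5% skim milk, primary antibody overnight at 4 °C, then secondary antibody. Chemiluminescent detection of PRC2 subunits and H3K27me3.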

[10] = molecular target: T1, Protein cereblon/Histone-lysine N-methyltransferase EZH2 (Homo sapiens); assay: PROTAC activity at CRBN E3 ligase/EZH2 in PRC2 complex in human A2780 cells assessed as induction of SUZ12 degradation by measuring reduction in SUZ12 protein level at 1 uM incubated for 48 hrs by Western blot analysis; assay type: cell-based
In short: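 Cancer cell lines exposed to 1 μM compound for 48 h. Lysates immunoblotted (SDS-PAGE, nitrocellulose, 5% milk block, primary antibody overnight at 4 °C) for EZH2, SUZ12, EED, RbAp48 and H3K27me3. Bands quantified by densitometry and normalized to GAPDH.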

[11] = molecular target: T1, Protein cereblon/Histone-lysine N-methyltransferase EZH2 (Homo sapiens); assay: PROTAC activity at CRBN E3 ligase/EZH2 in PRC2 complex in human WSUDLCL2 cells assessed as downregulation of SUZ12 expression at 1 uM pretreated with EED226 for 4 hrs followed by compound addition and measured after 48 hrs by Western blot analysis; assay type: cell-based; in short: as §1
[12] = molecular target: T1, Protein cereblon/Histone-lysine N-methyltransferase EZH2 (Homo sapiens); assay: PROTAC activity at CRBN E3 ligase/EZH2 in PRC2 complex in human WSUDLCL2 cells assessed as downregulation of EED expression at 1 uM pretreated with EED226 for 4 hrs followed by compound addition and measured after 48 hrs by Western blot analysis; assay type: cell-based; in short: as §1
[13] = test system: WSUDLCL2; assay: Upregulation of ADRB2 mRNA expression in human WSUDLCL2 cells at 1 uM incubated for 48 hrs by qRT-PCR analysis; assay type: functional, cell-based
In short: (§3)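 WSU-DLCL-2 or Pfeiffer cells treated 48 h. Trizol RNA extraction, reverse transcription, SYBR qPCR (95 °C 30 s; 40 cycles of 95 °C 6 s, 60 °C 20 s). mRNA normalized to DMSO-treated cells; mean ± SD of three independent experiments, t-test.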

[14] = test system: WSUDLCL2; assay: Upregulation of CDKN2A mRNA expression in human WSUDLCL2 cells at 1 uM incubated for 48 hrs by qRT-PCR analysis; assay type: functional, cell-based; in short: as §3
[15] = test system: Pfeiffer; assay: Upregulation of CDKN2A mRNA expression in human Pfeiffer cells at 1 uM incubated for 48 hrs by qRT-PCR analysis; assay type: functional, cell-based; in short: as §3
[16] = test system: NCI-H1299; assay: Downregulation of […] mRNA expression in human NCI-H1299 cells at 10 uM incubated for 48 hrs by qRT-PCR analysis; assay type: functional, cell-based; in short: as §2
[17] = test system: Pfeiffer; assay: Antiproliferative activity against human Pfeiffer cells harboring EZH2-A677G mutant assessed as inhibition of cell growth incubated for 3 to 7 days by optical microscopic analysis (Rvb= 0.49 uM); assay type: functional, cell-based
[18] = test system: A549; assay: Antiproliferative activity against EZH2-knockdown human A549 cells assessed as inhibition of cell growth at 10 uM treated for 9 days by optical microscopic analysis; assay type: functional, cell-based; details: time 9.0 day
In short: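 Cells seeded at 5 × 10³ per well, grown 24 h, then exposed to compound at 10 μM for 9 days with medium refreshed. Cells were photographed and counted on days 1, 3, 5, 7 and 9. For lines 1-2, EZH2-targeting or control shRNA was induced in the cells. Mean SD of three independent experiments; t-test against control.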

Activity [1]: inactive
Activity [3]: inactive
Activity [4]: Dose-Dependent Effect
Activity [5]: Dose-Dependent Effect
Activity [6]: inactive
Activity [7]: Active
Activity [9]: Active
Activity [10]: Active
Activity [11]: Active
Activity [12]: Active
SMILES: CCN(c1cc(-c2ccc(CN3CCN(CCCCCCCOc4cccc5c4C(=O)N(C4CCC(=O)NC4=O)C5=O)CC3)cc2)cc(C(=O)NCc2c(C)cc(C)[nH]c2=O)c1C)C1CCOCC1 (stereo not drawn)
Activity [2]: Active
inhibition [8]: Dose-Dependent Effect
Activity [13]: Active
Activity [14]: inactive
Activity [15]: inactive
Activity [16]: Active
pIC50 [17]: 6.68
Activity [18]: Active
